Assay [1] deals with Streptococcus mutans. Briefly: Antibacterial activity against Streptococcus mutans ATCC 27351 assessed as growth inhibition at 5 ug/ml following preincubation of compound with supernatant of Porphyromonas gingivalis ATCC 33277. The assay is classed as functional, organism-based. Put shortly:
(§1)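 Stationary-phase P. gingivalis or A. actinomycetemcomitans cultures were spun 10 min at 10,000 × g and the supernatant filter-sterilised (0.2 μm). Peptide was preincubated with 20% (final) filtrate for varying times. It was then added to S. mutans (overnight culture diluted 1:10 in BHI, bath-sonicated 1 min), grown at 37°C in 5% CO2, and read at OD650. % inhibition: no-peptide = 0%, fresh-medium-preincubated peptide = 100%. Mean ± SD, three independent experiments.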

Assay [2] concerns Porphyromonas gingivalis. Briefly: Antibacterial activity against Porphyromonas gingivalis ATCC 33277. Type of assay: functional, organism-based. In a few lines: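 Increasing amounts of peptide were added to a growing anaerobic P. gingivalis culture. Percent growth inhibition was calculated relative to untreated cells (0%). Means ± SD of three independent experiments.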
Assay [3] has as its system Streptococcus mutans. Briefly: Antibacterial activity against Streptococcus mutans ATCC 27351 assessed as growth inhibition at 5 ug/ml following preincubation of compound with supernatant of Aggregatibacter actinomycetemcommitans ATCC 29523. The assay is classed as functional, organism-based. Put shortly:
as §1

For assay [4], the system named is Porphyromonas gingivalis. Briefly: Binding affinity to membranes of Porphyromonas gingivalis KDP136 using Alexa Fluor-labeled compound at 0.8 mg/ml by fluorimetric assay.
Assay [5] has as its system Streptococcus mutans. Briefly: Antibacterial activity against Streptococcus mutans assessed as growth inhibition at 5 ug/ml following preincubation of compound with supernatant of Aggregatibacter actinomycetemcommitans ATCC 29523.
Assay [6] relates to Streptococcus mutans. Briefly: Antibacterial activity against Streptococcus mutans assessed as growth inhibition at 5 ug/ml following preincubation of compound with supernatant of Porphyromonas gingivalis ATCC 33277.
Assay [7] concerns Streptococcus mutans. Briefly: Antibacterial activity against Streptococcus mutans ATCC 27351 assessed as growth inhibition at 40 ug/ml following preincubation of compound with supernatant of Porphyromonas gingivalis ATCC 33277. The assay is classed as functional, organism-based. In a few lines: as §1
For assay [8], the system named is Streptococcus mutans. Briefly: Antibacterial activity against Streptococcus mutans assessed as growth inhibition at 40 ug/ml following preincubation of compound with supernatant of Porphyromonas gingivalis ATCC 33277.
For assay [9], the system named is Streptococcus mutans. Briefly: Antibacterial activity against Streptococcus mutans assessed as growth inhibition at 40 ug/ml following preincubation of compound with supernatant of Aggregatibacter actinomycetemcommitans ATCC 29523.
In assay [10] the test system is Streptococcus mutans. Briefly: Antibacterial activity against Streptococcus mutans ATCC 27351 assessed as growth inhibition at 40 ug/ml following preincubation of compound with supernatant of Aggregatibacter actinomycetemcommitans ATCC 29523. The assay is classed as functional, organism-based. In a few lines:
as §1

The test system of assay [11] is Escherichia coli. Briefly: Antibacterial activity against Escherichia coli ATCC 25922 assessed as growth inhibition at 100 ug/ml following preincubation of compound with supernatant of Porphyromonas gingivalis ATCC 33277. The assay is classed as functional, organism-based. Put shortly:
(§2)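 Peptide preincubated with filter-sterilized stationary-phase culture supernatant (20% final) for set times, then 10 µl added to 190 µl E. coli overnight culture (diluted 1:5,000 in BHI, sonicated 1 min); peptide 100 μg/ml final on cells; aerobic growth; OD650 read; % inhibition relative to no-peptide (0%) and medium-preincubated peptide (100%); three independent experiments in triplicate, mean ± SD.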

Assay [12] concerns Streptococcus mutans. Briefly: Antibacterial activity against Streptococcus mutans ATCC 27351 assessed as growth inhibition at 100 ug/ml following preincubation of compound with supernatant of Aggregatibacter actinomycetemcommitans ATCC 29523. The assay is classed as functional, organism-based. In a few lines:
(§3)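 Peptide at 100 μg/ml incubated with filter-sterilized stationary-phase culture supernatant (20% final) for set times; 10 µl added to 190 µl S. mutans overnight culture diluted 1:10 in BHI and sonicated 1 min; grown at 37°C, 5% CO2; OD650 read; % inhibition relative to no-peptide (0%) and medium-preincubated peptide (100%); three experiments in triplicate, mean ± SD.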

The test system of assay [13] is Porphyromonas gingivalis. Briefly: Antibacterial activity against protease deficient Porphyromonas gingivalis KDP136. Type of assay: functional.
The subject of assay [14] is Escherichia coli. Briefly: Antibacterial activity against Escherichia coli ATCC 25922 assessed as growth inhibition at 100 ug/ml following preincubation of compound with supernatant of Aggregatibacter actinomycetemcommitans ATCC 29523. Type of assay: functional, organism-based. Put shortly: as §2
For assay [15], the system named is Streptococcus mutans. Briefly: Antibacterial activity against Streptococcus mutans ATCC 27351 assessed as growth inhibition at 100 ug/ml following preincubation of compound with supernatant of Porphyromonas gingivalis ATCC 33277. The assay is classed as functional, organism-based. Put shortly:
as §3

The source made the active and inactive calls. No cut-off for these calls is given here.

For H-ALWKTLLKKVLKAAA-NH2, the result in the assay on Streptococcus mutans [1], with Porphyromonas gingivalis [2], in the assay with Porphyromonas gingivalis [4] and in the assay with Streptococcus mutans [6] was inactive. The outcome in the assay with Streptococcus mutans [3] and in the assay with Streptococcus mutans [5] was Active.
For the molecule H-KRLFKKLLFSLRKY-NH2, the result in the assay on Streptococcus mutans [7] and in the assay on Streptococcus mutans [8] was inactive. In addition, the result with Streptococcus mutans [9] and with Streptococcus mutans [10] was Active.
The MIC is the least concentration at which growth counts as inhibited. With `CC[C@H](C)[C@H](NC(=O)[C@H](CCCCN)NC(=O)[C@H](CCC(=O)O)NC(=O)[C@H](CCCCN)NC(=O)[C@H](CO)NC(=O)[C@H](CCCCN)NC(=O)[C@H](CCCNC(=N)N)NC(=O)[C@H](Cc1ccccc1)NC(=O)[C@H](Cc1ccccc1)NC(=O)[C@H](CC(=O)O)NC(=O)CNC(=O)[C@H](CC(C)C)NC(=O)[C@@H](N)CC(C)C)C(=O)NCC(=O)N[C@@H](CCCCN)C(=O)N[C@@H](CCC(=O)O)C(=O)N[C@@H](Cc1ccccc1)C(=O)N[C@@H](CCCCN)C(=O)N[C@@H](CCCNC(=N)N)C(=O)N[C@H](C(=O)N[C@H](C(=O)N[C@@H](CCC(N)=O)C(=O)N[C@@H](CCCNC(=N)N)C(=O)N[C@H](C(=O)N[C@@H](CCCCN)C(=O)N[C@@H](CC(=O)O)C(=O)N[C@@H](Cc1ccccc1)C(=O)N[C@@H](CC(C)C)C(=O)N[C@@H](CCCNC(=N)N)C(=O)N[C@@H](CC(N)=O)C(=O)N[C@@H](CC(C)C)C(=O)N[C@H](C(=O)N1CCC[C@H]1C(=O)N[C@@H](CCCNC(=N)N)C(=O)N[C@H](C(=O)N[C@@H](CCC(=O)O)C(=O)N[C@@H](CO)C(=O)O)[C@@H](C)O)C(C)C)[C@@H](C)CC)C(C)C)[C@@H](C)CC` [CATHELICIDIN], the result in the assay on Escherichia coli [11] and with Streptococcus mutans [15] was inactive. The result in the assay with Streptococcus mutans [12] and with Escherichia coli [14] was Active. For the same molecule, the MIC against Porphyromonas gingivalis [13] was > 200 µg/mL.
